Source: ChEMBL document CHEMBL2057101, “Fluorocyclines. 2. Optimization of the C-9 side-chain for antibacterial activity and oral efficacy” (J Med Chem, 2012)
Converted amounts (≈) assume the structure as drawn.

Experiments:
Staphylococcus aureus [1] = test: Antibacterial activity against tetracycline-susceptible Staphylococcus aureus ATCC 13709 Smith isolate SA100; format: functional
In short: (§1)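 Broth microdilution MIC following CLSI methods in cation-adjusted Mueller Hinton broth, prepared fresh and held at 4 °C before testing. Defibrinated horse blood added to the medium where appropriate. Runs accepted when quality control ranges for comparator antibiotics and ATCC QC strains were met.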

Staphylococcus aureus [2] = test: Antibacterial activity against tetracycline-resistant Staphylococcus aureus isolate SA161 expressing TetM gene; format: functional; in short: as §1
Staphylococcus aureus [3] = test: Antibacterial activity against tetracycline-resistant Staphylococcus aureus isolate SA158 expressing TetK gene; format: functional
Streptococcus pneumoniae [4] = test: Antibacterial activity against Streptococcus pneumoniae ATCC 49619 isolate 106; format: functional
In short: (§2)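 MIC by broth microdilution in liquid medium per CLSI, in cation-adjusted Mueller Hinton broth made fresh and held at 4 °C before testing. Horse blood (defibrinated) added to the medium where appropriate. Runs were accepted only when the comparator antibiotics and ATCC QC strains fell within their recommended ranges.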

Streptococcus pneumoniae [5] = test: Antibacterial activity against tetracycline-resistant Streptococcus pneumoniae isolate 160 expressing tetM gene; format: functional
Escherichia coli [6] = test: Antibacterial activity against Escherichia coli ATCC 25922 isolate 107; format: functional; in short: as §2
Escherichia coli [7] = test: Antibacterial activity against Escherichia coli isolate EC155 expressing tetA gene; format: functional; in short: as §2
Staphylococcus aureus [8] = test: Antibacterial activity against Staphylococcus aureus ATCC 13709 infected in CD-1 mouse assessed as increase in survival at 3 mg/kg, iv administered as single dose 1 hr post infection measured after 48 hrs post infection; format: functional
In short: (§3)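 Mouse septicemia screen: S. aureus grown to log phase, diluted in 5% mucin to give 90% mortality within 48 h, inoculum 1.98 × 10⁶ CFU/mouse, 0.5 mL intraperitoneal into female CD-1 mice (18−20 g). Six mice per group. Single 30 mg/kg oral gavage or 3 mg/kg IV dose 1 h post infection. Infection controls received sterile water vehicle. Survival recorded at 48 h.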

Staphylococcus aureus [9] = test: Antibacterial activity against Staphylococcus aureus ATCC 13709 infected in CD-1 mouse assessed as increase in survival at 30 mg/kg, po administered as single dose 1 hr post infection measured after 48 hrs post infection; format: functional; in short: as §3
Klebsiella pneumoniae = test: Antibacterial activity against Klebsiella pneumoniae ATCC 13883; format: functional; in short: as §2
Staphylococcus aureus [10] = test: Antibacterial activity against Staphylococcus aureus ATCC 13709 infected in po dosed CD-1 mouse assessed as increase in survival administered as single dose 1 hr post infection measured after 48 hrs post infection; format: functional; conditions: ATCC 13709, po, read-out: PD50
[11] = Oral bioavailability in CD1 mouse at 30 mg/kg; format: ADME, organism-based; conditions: CD1, mouse, in vivo
[12] = Oral bioavailability in human; format: ADME, organism-based; conditions: in vivo

For CCN1CCC[C@H]1C(=O)Nc1cc(F)c2c(c1O)C(=O)C1=C(O)[C@]3(O)C(=O)C(C(N)=O)=C(O)[C@@H](N(C)C)[C@@H]3C[C@@H]1C2, the MIC (Staphylococcus aureus [1]) was 0.031 µg/mL (≈ 0.0541 µM), the MIC (Staphylococcus aureus [2]) was 0.13 µg/mL (≈ 0.227 µM) and the MIC (Staphylococcus aureus [3]) was 0.031 µg/mL (≈ 0.0541 µM). For the same compound, the MIC (Streptococcus pneumoniae [4]) was ≤ 0.016 µg/mL, the MIC (Streptococcus pneumoniae [5]) was ≤ 0.016 µg/mL and the MIC (Escherichia coli [6]) was 0.13 µg/mL (≈ 0.227 µM). It also gave an MIC (Escherichia coli [7]) of 4 µg/mL (≈ 6.99 µM), a survival at 3 mg/kg (Staphylococcus aureus [8]) of 67% and a survival at 30 mg/kg (Staphylococcus aureus [9]) of 40%.

With CN(C)[C@@H]1C(O)=C(C(N)=O)C(=O)[C@@]2(O)C(O)=C3C(=O)c4c(O)c(NS(C)(=O)=O)cc(F)c4C[C@H]3C[C@@H]12 the MIC (Staphylococcus aureus [1]) was 0.13 µg/mL (≈ 0.247 µM), the MIC (Staphylococcus aureus [2]) was 0.25 µg/mL (≈ 0.476 µM) and the MIC (Staphylococcus aureus [3]) was 4 µg/mL (≈ 7.61 µM). For the same compound, the MIC (Streptococcus pneumoniae [4]) was 0.016 µg/mL (≈ 0.0304 µM), the MIC (Streptococcus pneumoniae [5]) was 0.016 µg/mL (≈ 0.0304 µM) and the MIC (Escherichia coli [6]) was 0.25 µg/mL (≈ 0.476 µM). For the same compound, the MIC (Escherichia coli [7]) was > 32 µg/mL, the MIC (Klebsiella pneumoniae) was 2 µg/mL (≈ 3.81 µM) and the survival at 3 mg/kg (Staphylococcus aureus [8]) was 100%. For the same compound, the survival at 30 mg/kg (Staphylococcus aureus [9]) was 50% and the ED50 (Staphylococcus aureus [10]) was > 30 mg/kg.

With CN(C)[C@@H]1C(O)=C(C(N)=O)C(=O)[C@@]2(O)C(O)=C3C(=O)c4c(O)c(NC(=O)c5ccccn5)cc(F)c4C[C@H]3C[C@@H]12 the MIC (Staphylococcus aureus [1]) was 0.13 µg/mL (≈ 0.235 µM), the MIC (Staphylococcus aureus [2]) was 0.13 µg/mL (≈ 0.235 µM) and the MIC (Staphylococcus aureus [3]) was 0.13 µg/mL (≈ 0.235 µM). The MIC (Streptococcus pneumoniae [4]) was 4 µg/mL (≈ 7.24 µM), the MIC (Streptococcus pneumoniae [5]) was 8 µg/mL (≈ 14.5 µM) and the MIC (Escherichia coli [6]) was > 32 µg/mL. For the same compound, the MIC (Escherichia coli [7]) was > 32 µg/mL, the MIC (Klebsiella pneumoniae) was > 32 µg/mL and the survival at 3 mg/kg (Staphylococcus aureus [8]) was 0%. For the same compound, the survival at 30 mg/kg (Staphylococcus aureus [9]) was 0% and the ED50 (Staphylococcus aureus [10]) was > 30 mg/kg.

For CN(C)[C@@H]1C(O)=C(C(N)=O)C(=O)[C@@]2(O)C(O)=C3C(=O)c4c(O)c(NC(=O)c5nccs5)cc(F)c4C[C@H]3C[C@@H]12, the MIC (Staphylococcus aureus [1]) was 0.063 µg/mL (≈ 0.113 µM), the MIC (Staphylococcus aureus [2]) was 0.13 µg/mL (≈ 0.233 µM) and the MIC (Staphylococcus aureus [3]) was 0.063 µg/mL (≈ 0.113 µM). The MIC (Streptococcus pneumoniae [4]) was 2 µg/mL (≈ 3.58 µM), the MIC (Streptococcus pneumoniae [5]) was 4 µg/mL (≈ 7.16 µM) and the MIC (Escherichia coli [6]) was > 32 µg/mL. For the same compound, the MIC (Escherichia coli [7]) was > 32 µg/mL, the MIC (Klebsiella pneumoniae) was > 32 µg/mL and the survival at 3 mg/kg (Staphylococcus aureus [8]) was 17%. It also gave a survival at 30 mg/kg (Staphylococcus aureus [9]) of 0%.

CC(C)CCNc1cc(F)c2c(c1O)C(=O)C1=C(O)[C@]3(O)C(=O)C(C(N)=O)=C(O)[C@@H](N(C)C)[C@@H]3C[C@@H]1C2 gave an MIC (Staphylococcus aureus [1]) of 0.25 µg/mL (≈ 0.483 µM), an MIC (Staphylococcus aureus [2]) of 0.5 µg/mL (≈ 0.966 µM) and an MIC (Staphylococcus aureus [3]) of 0.13 µg/mL (≈ 0.251 µM). The MIC (Streptococcus pneumoniae [4]) was 2 µg/mL (≈ 3.86 µM), the MIC (Streptococcus pneumoniae [5]) was 4 µg/mL (≈ 7.73 µM) and the MIC (Escherichia coli [6]) was > 32 µg/mL. For the same compound, the MIC (Escherichia coli [7]) was > 32 µg/mL, the MIC (Klebsiella pneumoniae) was > 32 µg/mL and the survival at 3 mg/kg (Staphylococcus aureus [8]) was 17%. For the same compound, the survival at 30 mg/kg (Staphylococcus aureus [9]) was 33% and the ED50 (Staphylococcus aureus [10]) was > 60 mg/kg.

In the case of CN(C)[C@@H]1C(O)=C(C(N)=O)C(=O)[C@@]2(O)C(O)=C3C(=O)c4c(O)c(NC(=O)[C@@H]5CCCN5)cc(F)c4C[C@H]3C[C@@H]12, the MIC (Staphylococcus aureus [1]) is reported as 0.25 µg/mL (≈ 0.459 µM), the MIC (Staphylococcus aureus [2]) is reported as 0.5 µg/mL (≈ 0.918 µM) and the MIC (Staphylococcus aureus [3]) is reported as 0.5 µg/mL (≈ 0.918 µM). For the same compound, the MIC (Streptococcus pneumoniae [4]) was 0.016 µg/mL (≈ 0.0294 µM), the MIC (Streptococcus pneumoniae [5]) was 0.016 µg/mL (≈ 0.0294 µM) and the MIC (Escherichia coli [6]) was 1 µg/mL (≈ 1.84 µM). For the same compound, the MIC (Escherichia coli [7]) was 16 µg/mL (≈ 29.4 µM), the MIC (Klebsiella pneumoniae) was 1 µg/mL (≈ 1.84 µM) and the survival at 3 mg/kg (Staphylococcus aureus [8]) was 100%. The survival at 30 mg/kg (Staphylococcus aureus [9]) was 0%.

With CNC(=O)Nc1cc(F)c2c(c1O)C(=O)C1=C(O)[C@]3(O)C(=O)C(C(N)=O)=C(O)[C@@H](N(C)C)[C@@H]3C[C@@H]1C2 the MIC (Staphylococcus aureus [1]) was 0.25 µg/mL (≈ 0.496 µM), the MIC (Staphylococcus aureus [2]) was 2 µg/mL (≈ 3.96 µM) and the MIC (Staphylococcus aureus [3]) was 16 µg/mL (≈ 31.7 µM). The MIC (Streptococcus pneumoniae [4]) was 0.031 µg/mL (≈ 0.0615 µM), the MIC (Streptococcus pneumoniae [5]) was 0.5 µg/mL (≈ 0.991 µM) and the MIC (Escherichia coli [6]) was 1 µg/mL (≈ 1.98 µM). For the same compound, the MIC (Escherichia coli [7]) was > 32 µg/mL, the MIC (Klebsiella pneumoniae) was 4 µg/mL (≈ 7.93 µM) and the survival at 3 mg/kg (Staphylococcus aureus [8]) was 83%. For the same compound, the survival at 30 mg/kg (Staphylococcus aureus [9]) was 33% and the ED50 (Staphylococcus aureus [10]) was > 30 mg/kg.

In the case of CN(C)[C@@H]1C(O)=C(C(N)=O)C(=O)[C@@]2(O)C(O)=C3C(=O)c4c(O)cccc4[C@@](C)(O)[C@H]3C[C@@H]12 [TETRACYCLINE], the MIC (Staphylococcus aureus [1]) is reported as 1 µg/mL (≈ 2.25 µM), the MIC (Staphylococcus aureus [2]) is reported as > 32 µg/mL and the MIC (Streptococcus pneumoniae [4]) is reported as 0.25 µg/mL (≈ 0.563 µM). The MIC (Escherichia coli [6]) was 2 µg/mL (≈ 4.5 µM), the MIC (Escherichia coli [7]) was > 32 µg/mL and the MIC (Klebsiella pneumoniae) was 4 µg/mL (≈ 9 µM). For the same compound, the survival at 3 mg/kg (Staphylococcus aureus [8]) was 100%, the survival at 30 mg/kg (Staphylococcus aureus [9]) was 100% and the ED50 (Staphylococcus aureus [10]) was 6.9 mg/kg. For the same compound, the bioavailability [11] was 6.3% and the bioavailability [12] was 50%.
